Assay results published in the EternaBench riboswitch data.

Tested on: MS2 coat protein
Experiment: apparent Kd, MS2 coat protein; higher = weaker binding; RNA-MaP array; tryptophan 2.4 mM where present
Method in brief: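 Two titrations, one without ligand and one with constant ligand, were run with SNAP-549-labelled MS2 coat protein from 0.7 or 1.5 nM, doubling to 3 µM. The targets were designs transcribed by stalled E. coli RNA polymerase on Illumina sequencing-chip clusters, in 100 mM Tris-HCl pH 7.5, 80 mM KCl, 4 mM MgCl2, BSA, DTT, yeast tRNA and Tween-20. The apparent Kd is the median of filtered per-cluster binding-curve fits, with green signal normalised to red-channel RNA signal and control-cluster median Fmax.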

[1] = designed as: OFF switch for tryptophan, no ligand
[2] = ligand present: tryptophan, designed as: OFF switch for tryptophan
[3] = designed as: ON switch for tryptophan, no ligand
[4] = ligand present: tryptophan, designed as: ON switch for tryptophan

| Sequence | apparent Kd [1] [µM] | apparent Kd [2] [µM] | apparent Kd [3] [µM] | apparent Kd [4] [µM] |
| --- | --- | --- | --- | --- |
| UCGUUUUAGUCGGCCGCCACUGGUCUCAUGUUCAACAUGAGGAUCACCCAUGUAUCUUAUUUUAACAGGACCGGGACGUAAUAGA | 0.0508 | 0.0198 |  |  |
| AUCUUUGACGAUCUGGGAAAACCAGAUCGGCGAGGACCGGUACGGCCGCCACUCGUGUAUAAUAUACAUGAGGAUCACCCAUGUA |  |  | 0.0404 | 0.0296 |
| GUACACUAGUCGGCCGCCACUGUUACAUGAGGAUCACCCAUGUAGGAUCACCCAUGACAUGAGGAUAGGACCGGGACGCAUGAGG | 0.045 | 0.0413 |  |  |
| CACGAAAGAUCGGCCGCCACUAACCUGUGUGUACUAGCACAUGAGGAUCACCCAUGUUCUUGCGUUAGGACCGGGAUUGAGCGUG | 0.023 | 0.0217 |  |  |
| AGUUUAGACACGGCCGCCACUCGUGACAGAUUUCGCAGUGGUCUACAUGAGGAUCACCCAUGUCUGAGGACCGGGUGUUGAGUUU | 0.144 | 0.433 |  |  |
| GUUUUAUACUCGGCCGCCACUGAGAGAGUCAUGUAAACAUGAGGAUCACCCAUGUAAUAUAUAUACAGGACCGGGAGUAGGGUAA | 0.0129 | 0.0154 |  |  |
| CGAUAUAAGACGGCCGCCACUAUUAAGUAACAAAAUAAACAUGAGGAUCACCCAUGUACAUGGGAUAGGACCGGGUCCAAUAACG |  |  | 0.163 | 0.0769 |
| CAAUAAGUACCGGUCCUCAGAUCCUCAUGACGAGGACCGGUACGGCCGCCACUCGAAACAUGAGGAUCACCCAUGUAAUAAUAAU | 0.023 | 0.0284 |  |  |
| AUGGUAAGAACAUGAGGAUCACCCAUGUGACGAGGACCGGUACGGCCGCCACUCGUACCUUAGUCGUCGAACAGAGGAUUCAUGU |  |  | 0.0892 | 0.066 |
| GGGUGGUAGGCGGCCGCCACUGAUUUUCAUUCCUAGAUGACAUGAGGAUCACCCAUGUUUAUGGGCAGGACCGGGCCUGCUGUGG |  |  | 0.0627 | 0.0557 |
| GCUGCAGCUACGGCCGCCACUGUUACGUGAGACAUGAGGAUCACCCAUGUUGAUGUUUUACAGAAUAGGACCGGGUAGUUGUAGU | 0.00907 | 0.0102 |  |  |
| CCAUGCAGGUCGGCCGCCACUACACACAUGAGGAUCACCCAUGUAGUUACUGGGUGAAGUGGCAGUAGGACCGGGACCUGCACAU |  |  | 0.311 | 0.729 |
| UCAUAAGUACCGGUCCUCAGAUCCUCAUGACGAGGACCGGUACGGCCGCCACUCGAAACAUGAGGAUCACCCAUGUAAUAACAUU | 0.0209 | 0.0185 |  |  |
| AAUAAGAUCCUCAUGUGAGUCGUACCAUAACGAGGACCGGUACGGCCGCCACUCGAACAUGAGGAUCACCCAUGUAGGUACGACA |  |  | 0.118 | 0.176 |
| AUAAUAAUGUCGGCCGCCACUAUAAACAUGAGGAACAUGAGGAUCACCCAUGUAUGAGGAUCACCUAGGACCGGGACUAAUAUUA | 0.0476 | 0.0433 |  |  |
| ACACAAUACAUGAGGAUCACCCAUGUAAAACGAGGACCGGUACGGCCGCCACUCGAAUACAGGAAACCUCGGAAUAUUAAGUGAA | 0.0518 | 0.038 |  |  |
| GAGGAAACUCACAUGAGGAUCACCCAUGUACGAGGACCGGUACGGCCGCCACUCGAAACCAUGGGCGGUAGUACGUGGAAGCUUG | 0.0218 | 0.0959 |  |  |
| AUAAAUAAUAAAUAAGAUAAAAUGGGUGAACGAGGACCGGUACGGCCGCCACUCGGACAUGAGGAUCACCCAUGUCCAUGUGAAA | 0.0202 | 0.0276 |  |  |
| AUACAUGAGGAUCACCCAUGUCCUCGUGAUCGAGGACCGGUACGGCCGCCACUCGGUCCUCGCGAGGAGGAGUCAAAGACUCCUA |  |  | 0.178 | 0.128 |
| CGUAUUGGAAACAGUACGAGUGAUCCGGUCCGAGGACCGGUACGGCCGCCACUCGAUAUAAAUAAACAUGAGGAUCACCCAUGUA | 0.0163 | 0.0257 |  |  |
| UAAUAAGUACCGGUCCUCAGAUCCUCAUGUCGAGGACCGGUACGGCCGCCACUCGAAACAUGAGGAUCACCCAUGUAAUAAUAAU | 0.0395 | 0.0315 |  |  |
| AGACUGUAAAGUCUACCGGUCAACAAUAAUCGAGGACCGGUACGGCCGCCACUCGAUGUGAUAUACACAUGAGGAUCACCCAUGU |  |  | 0.0162 | 0.0155 |
